From PubChem BioAssay
M1 antag: antagonists of rat M1 muscarinic receptor; CHO-M1 cells, Fluo-4 calcium, ACh EC80 antagonist mode; stronger effect = lower value; B-score at 10 µM; actives 3.4% (n = 64,000);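 active = calcium fluorescence response, raw or row-and-column corrected B-score, differing from the plate sample mean either way at a set confidence level, mostly lower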
M1 ag: activates the M1 muscarinic receptor; CHO-M1 cells, Fluo-4 calcium fluorescence, agonist mode; stronger effect = higher value; B-score at 10 µM; actives 3% (n = 64,000); AID 626;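 active = fluorescence rise, raw or as B-score row- and column-corrected plate score, outside the 99.7% band of its plate's samples, either direction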
S1P1 ag-PAM: activates or potentiates agonism at human S1P1 receptor. P21453. S1P1 CRE-bla cells, forskolin, beta-lactamase FRET, potentiator mode; S1P1 agonist co-added at EC20, 2 nM; 100% = saturating reference agonist, 0% = basal. activation, % at 9.5 µM. actives 0.57% (n = 56,000);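 active = activation above a cutoff set at the mean activation of all tested compounds plus 3 SD, cut at about 54% in these data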;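 also: forskolin at 4 µM as EC80 and the EC20 agonist is SEW2871; 100% = SEW2871 at its EC100 plus forskolin at EC80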
Target sequence (P21453 whole entry, looked up): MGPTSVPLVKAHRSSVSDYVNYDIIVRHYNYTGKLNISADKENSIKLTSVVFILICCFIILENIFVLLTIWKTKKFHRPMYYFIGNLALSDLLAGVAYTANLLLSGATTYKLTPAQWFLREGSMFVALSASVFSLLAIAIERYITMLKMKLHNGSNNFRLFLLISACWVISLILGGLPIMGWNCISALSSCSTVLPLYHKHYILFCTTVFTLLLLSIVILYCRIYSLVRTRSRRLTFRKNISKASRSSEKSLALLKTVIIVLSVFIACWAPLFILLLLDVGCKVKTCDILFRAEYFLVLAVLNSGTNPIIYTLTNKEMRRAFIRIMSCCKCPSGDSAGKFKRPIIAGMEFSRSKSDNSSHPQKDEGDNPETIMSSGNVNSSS
S1P3 agonist: activates the human S1P3 receptor; Q99500; S1P3 NFAT-BLA reporter cells, agonism, FRET ratio; relative to 1 µM S1P, basal subtracted; activation, % at 4.5 µM; actives 0.1% (n = 60,000); AID 373;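 active = activation above the screen-wide mean plus 3 SD, cut at about 4.5% in these data, passing the limit was not always enough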
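Measure – % activation relative to 1 µM S1P (100%), per plate · System – stable CHO line with human S1P3, Gα16, NFAT-BLA reporter · Timing – cells plated overnight, compound 4 h 37 °C, substrate 2 h RT · Technique – fluorescent BLA substrate, ex 405 nm, em 460/535 nm ratio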
SF-1 act: SF-1 (human) activation. Q13285. CHO-K1 Gal4-SF-1 LBD luciferase reporter; % increase over DMSO SF-1-specific signal. activation, % at 10 µM. actives 1.9% (n = 65,000);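 active = activation above the mean activation of all tested compounds plus 3 SD, cut at about 50% in these data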
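Assay system: CHO-K1 cells co-transfected with Gal4 DBD–human SF-1 LBD, 5xGal4 luciferase reporter / Input: 4,000 cells per well / Incubation: 20 h compound exposure at 37 °C after 1 h cell settling / Detection: SteadyLite luciferase luminescence / Control set: DMSO negative control and −SF1 background wells / Replication: one test per compound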
RORa activator: activators of human nuclear receptor RORA; P35398; CHO-K1 Gal4-RORA LBD luciferase reporter, luminescence; percent increase over mock-subtracted basal signal; activation, % at 10 µM; AID 560; actives 1.5% (n = 65,000);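 active = activation above the mean of all tested compounds plus 3 SD, cut at about 49% in these data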;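 also: 0% = DMSO-treated RORA cells and 100% = added signal equal to DMSO minus mock-transfected cells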
Numbers without * were called inactive. Shown are actives, neighbours in structure and some others; about 8.8% of the full set was active somewhere.

Screening CCCn1nnc(NC(=O)c2cc3ccccc3o2)n1 returned M1 antag -0.035, M1 ag -0.62, S1P3 agonist 0, SF-1 act 20 and RORa activator 49*.
Screening Cc1[nH]nc2c1C1(CCN(Cc3ccccc3)CC1)C(C#N)=C(N)O2 returned M1 antag 0.35, M1 ag 4.1*, S1P3 agonist 0, SF-1 act 0 and RORa activator -15.
`COC1(c2cc(-c3ccccc3)nc(N)n2)CCCCC1` gave M1 antag -0.66, M1 ag 0.091, S1P1 ag-PAM -38, S1P3 agonist 0, SF-1 act 7 and RORa activator 0.
`Cc1ccc2cc(CCNC(=O)c3ccco3)c(=O)[nH]c2c1` gave M1 antag -1.2, M1 ag 1.4, S1P1 ag-PAM -8, S1P3 agonist -2, SF-1 act 64* and RORa activator 77*.
`c1ccc(-c2nc(-c3ccncc3)no2)cc1` gave M1 antag 0.61, M1 ag 1.1, S1P3 agonist 0, SF-1 act 21 and RORa activator 32.
Screening Cc1cc(C(=O)COc2cccc(-n3cnnn3)c2)c(C)n1-c1ccccc1 returned M1 antag -0.59, M1 ag 1.2, S1P1 ag-PAM 54, S1P3 agonist -1, SF-1 act 18 and RORa activator 17.
O=c1oc(-c2cccs2)nc2sc3c(c12)CCCCC3 was read as M1 antag 0.31, M1 ag -0.13, S1P1 ag-PAM 4, S1P3 agonist -1, SF-1 act 5 and RORa activator -3.
O=C(NC1CCCCC1)c1cc2nc3c(c(C(F)(F)F)n2n1)CCCC3 was read as M1 antag 0.3, M1 ag -0.022, S1P1 ag-PAM -40, S1P3 agonist -1, SF-1 act 50* and RORa activator 34.
`O=C(Nc1nc2ccc(S(=O)(=O)N3CCCCC3)cc2s1)c1ccncc1` gave M1 antag -0.12, M1 ag -1.9, S1P3 agonist 0, SF-1 act -1 and RORa activator 15.
Screening Cc1csc(NC(=O)CSc2nnc(-c3ccncc3)n2C)n1 returned M1 antag -0.41, M1 ag -0.39, S1P1 ag-PAM 12, S1P3 agonist 0, SF-1 act -6 and RORa activator -4.
Screening COc1cc2[nH]c3c(N4CCN(c5ccc(Cl)cc5)CC4)ncnc3c2cc1OC returned M1 antag 0.14, M1 ag -0.04, S1P1 ag-PAM 2, S1P3 agonist -2, SF-1 act 4 and RORa activator 27.
Screening Cc1cc2c(cc(C(=O)N3CCC(C(=O)NC4CCCC4)CC3)n2Cc2c(F)cccc2Cl)o1 returned M1 antag 0.063, M1 ag 6.2*, S1P1 ag-PAM 24, S1P3 agonist -1, SF-1 act -16 and RORa activator -1.
Screening CCCn1c(SCC(=O)N2CCN(c3ccccc3)CC2)nc2ccccc2c1=O returned M1 antag 1.9*, M1 ag 0.91, S1P1 ag-PAM 21, S1P3 agonist 1, SF-1 act 6 and RORa activator -2.
O=C(c1ccc(Cl)s1)N1CCc2ccccc21 was read as M1 antag 0.11, M1 ag 1.8, S1P1 ag-PAM -8, S1P3 agonist -1, SF-1 act 62* and RORa activator 47.
For COc1ccccc1OCCNC(=O)c1ccccc1C the results were M1 antag -0.1, M1 ag -0.083, S1P3 agonist -1, SF-1 act 6 and RORa activator 8.
CC(C)C(=O)Nc1cccc(NC(=O)CCN2C(=O)c3ccccc3S2(=O)=O)c1 was read as M1 antag 1.4*, M1 ag 0.51, S1P1 ag-PAM 13, S1P3 agonist -1, SF-1 act -12 and RORa activator -17.
`CCc1ccc(C(=O)NCc2cccs2)s1` gave M1 antag 0.27, M1 ag -0.095, S1P1 ag-PAM -18, S1P3 agonist 1, SF-1 act 70* and RORa activator 10.
`COC(=O)c1cccc(NC(=O)CSc2nnc(COc3cccc(C)c3)n2C)c1` gave M1 antag 1.1, M1 ag -1.5, S1P1 ag-PAM 6, S1P3 agonist -1, SF-1 act -3 and RORa activator -6.
Cc1cccc(NC(=O)c2ccc(S(=O)(=O)N3CCCCC3)cc2)n1 was read as M1 antag -2.4, M1 ag -2.6*, S1P1 ag-PAM -8, S1P3 agonist -1, SF-1 act 4 and RORa activator 26.
Screening CCOC(=O)C1CCN(c2nc3ccccc3nc2C(C#N)C(=O)NCCc2ccccc2)CC1 (stereo not given) returned M1 antag -0.73, M1 ag 33*, S1P1 ag-PAM 12, S1P3 agonist -2, SF-1 act -14 and RORa activator 5.
`COc1ccc(OC)c(NC(=O)Cn2cc(C(=O)c3ccco3)c3ccccc32)c1` gave M1 antag 0.51, M1 ag 0.39, S1P1 ag-PAM 20, S1P3 agonist -1, SF-1 act 1 and RORa activator -18.
`CCOC(=O)c1ccc2nc(NC(=O)C(C)C)sc2c1` gave M1 antag -1.3, M1 ag -0.63, S1P1 ag-PAM 19, S1P3 agonist 0, SF-1 act 43 and RORa activator 68*.
For Cc1ccc2nc(C(O)C(O)c3nc4ccc(C)cc4[nH]3)[nH]c2c1 (stereo not given) the results were M1 antag 0.49, M1 ag -2.5, SF-1 act 51* and RORa activator 23.
`CCCCNC(=O)c1nnn(-c2ccccc2)c1N` gave M1 antag -0.19, M1 ag -0.0097, S1P1 ag-PAM 7, S1P3 agonist 0, SF-1 act 67* and RORa activator 24.
`COc1cccc(C(=O)N2CCN(c3ncccn3)CC2)c1` gave S1P1 ag-PAM -4, S1P3 agonist 0, SF-1 act -24 and RORa activator -11.
`Cc1ccccc1Nc1nc(N)nc(CN2C(=O)NC3(CCCCC3C)C2=O)n1` (stereo not given) gave M1 antag 1.3, M1 ag -0.95, S1P1 ag-PAM -8, S1P3 agonist 0, SF-1 act 2 and RORa activator -16.
`COc1ccc(-c2cn3ccccc3n2)cc1OC` gave M1 antag 0.0029, M1 ag -0.14, S1P1 ag-PAM -10, S1P3 agonist 0, SF-1 act 30 and RORa activator 49*.
`COC(=O)c1ccccc1NC(=O)CNC(=O)c1ccco1` gave M1 antag 0.38, M1 ag 1.3, S1P1 ag-PAM -7, S1P3 agonist 0, SF-1 act 23 and RORa activator 2.
